High-throughput results: PubChem BioAssay, Johns Hopkins Ion Channel Center
RGS4 block: inhibitors of human RGS4; P49798; HEK293 M3R/RGS4 inducible, Fluo-4 calcium flux; hits give high values; triggered by carbachol at its EC20; B-score at 10 µM; 310,000 tested, 0.45% active; AID 463165;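 active = B-score, a plate-corrected calcium signal, over three deviations above library mean, with baseline fluorescence within five deviations of library mean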;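 note: RGS4 expression induced by doxycycline in cells with stable M3 receptor; B-score is computed from the integrated fluorescence ratio over baseline after carbachol; higher B-score means a larger calcium signal and so more RGS4 inhibition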
Target sequence (P49798 whole entry, looked up): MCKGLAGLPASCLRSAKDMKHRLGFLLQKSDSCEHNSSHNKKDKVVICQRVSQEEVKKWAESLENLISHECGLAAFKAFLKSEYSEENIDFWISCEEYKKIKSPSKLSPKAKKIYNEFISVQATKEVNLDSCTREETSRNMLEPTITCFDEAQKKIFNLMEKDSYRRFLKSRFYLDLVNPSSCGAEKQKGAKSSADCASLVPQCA
MrgX1 allo act: allosterically activates human MrgX1 receptor signaling. Q96LB2. MrgX1-HEK293, Fluo-4 calcium flux, FDSS; hits give high values. B-score at 10 µM. 310,000 tested, 0.63% active. AID 588675;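 active = plate-corrected calcium response at least 3 library SD above typical, normal starting fluorescence, not activating the receptor alone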;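 note: compound read alongside a low EC10 to EC30 dose of BAM8-22 agonist; peak minus trough fluorescence over baseline measured at the second addition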
Target sequence (Q96LB2 whole entry, looked up): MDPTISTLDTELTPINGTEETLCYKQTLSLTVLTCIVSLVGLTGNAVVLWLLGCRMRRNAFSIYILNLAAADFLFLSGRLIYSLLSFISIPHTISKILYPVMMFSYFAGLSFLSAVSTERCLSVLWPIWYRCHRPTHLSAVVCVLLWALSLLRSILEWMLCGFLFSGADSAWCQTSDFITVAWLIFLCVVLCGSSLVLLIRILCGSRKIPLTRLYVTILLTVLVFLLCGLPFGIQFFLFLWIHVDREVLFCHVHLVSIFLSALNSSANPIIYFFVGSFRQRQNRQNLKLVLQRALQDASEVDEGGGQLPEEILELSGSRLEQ
MrgX1 agonist: agonists of human MrgX1 receptor | 310,000 tested, 0.44% active | AID 588627 | Q96LB2 | MrgX1-HEK293 cells, Fluo-4 calcium fluorescence, agonist mode; hits give high values | B-score at 10 µM;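 active = calcium response B-score plate-corrected fluorescence ratio at least 3 library SD, with starting fluorescence B-score inside 5 SD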
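Test system: HEK293 cells stably expressing human MrgX1 receptor; Input: fifteen thousand cells per well; Dosing: compound delivered in addition one of three; Schedule: overnight seeding, then 1 h dark dye loading; Technique: Fluo-4 NW calcium fluorescence; Measure: B-scored fluorescence response ratio; Controls: positive and negative controls per plate.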
MrgX1 antagonist: blocks BAM8-22 activation of human MrgX1 receptor | B-score at 10 µM | AID 588676 | MRGX1-HEK293 calcium flux, Fluo-4, BAM8-22 antagonism; hits give low values | 310,000 tested, 1.3% active;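 active = calcium-response B-score plate-corrected more than 3 library SD below zero, starting fluorescence within 5 deviations, no agonist response on first addition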;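 note: peak minus trough fluorescence over baseline after final BAM8-22 challenge near maximal dose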
RGS4 act: RGS4 potentiation or activation; HEK293 M3R/inducible RGS4, carbachol calcium flux Fluo4; hits give low values; B-score at 10 µM; 310,000 tested, 0.92% active;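 active = B-score of the integrated calcium signal more than 4 SD below the library mean, with starting fluorescence not abnormally high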;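 note: negative B-score means reduced calcium response which marks RGS4 activation or potentiation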
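test system = M3R-expressing HEK293 line, RGS4 induced by doxycycline | probe or stimulus = carbachol at ECmax as muscarinic agonist stimulus | timing = dye loading 30 min 37 °C, buffer rest 30 min RT | signal = calcium dye Fluo4 fluorescence | evaluation = B score from integrated fluorescence ratio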
MrgX1 ant reconf: confirmation of human MrgX1 receptor antagonists | shares compounds with MrgX1 antagonist | MrgX1-HEK293, BAM8-22 calcium flux, Fluo-4; hits give low values | remaining BAM8-22 calcium response % of control (hits give low values), % at 10 µM | 2,300 tested, 19% active | AID 602420;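 active = remaining agonist calcium response no higher than 100% minus 3 SD of agonist-only control wells, with starting fluorescence near control levels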;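 note: agonist BAM8-22 given at a near maximal EC90 to ECmax level; peak minus minimum fluorescence divided by baseline after agonist addition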
HEK293 Ca flux: activity in parental HEK293 cells lacking MrgX1. Fluo-4 calcium fluorescence, FDSS. AID 624111. 4,000 tested, 2% active. shares compounds with MrgX1 antagonist. fluorescence ratio F(max-min)/F0 at 10 µM;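 active = duplicate-averaged calcium fluorescence ratio at least three times the standard deviation of buffer wells, a nonspecific response in parental cells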
HEK293 Ca counter: counter-screen for MrgX1 allosteric activators: effect in parental HEK293 cells. parental HEK293 calcium flux, Fluo-4 fluorescence ratio; hits give high values. shares compounds with MrgX1 antagonist. fluorescence ratio F(max-min)/F0 at 10 µM. 4,000 tested, 0.4% active;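 active = calcium fluorescence ratio, averaged over duplicates, at least 3 SD of the buffer-well ratio, meaning a nonspecific response in receptor-free cells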;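 note: untransfected parental HEK293 lacking MrgX1 used as counterscreen for MrgX1 allosteric activators; fluorescence change taken during the second addition on a kinetic imager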
HEK293 Ca cntr2: activity in parental HEK293 cells lacking MrgX1 receptor. shares compounds with MrgX1 antagonist. fluorescence ratio F(max-min)/F0 at 10 µM. 4,000 tested, 8.7% active. Fluo-4 calcium fluorescence (FDSS); hits give high values;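 active = calcium fluorescence ratio at least three times the spread of buffer wells, meaning a non-specific response in parental cells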
Each line names hits and unclear results; the compound was inactive in the other large screens (follow-up assays come after a bar, where shown). Sampled rows, rich in hits. Any-hit rate of the full collection: about 3.5%.

O=C(Nc1ccccc1)N1CCCC(c2nc(-c3ccc(F)cc3)no2)C1 (configuration not stated)	none
O=C(COc1ccccc1C(=O)c1cnn(-c2ccccc2)c1)Nc1ccc2ccccc2c1	none
CC1Cc2ccccc2N1C(=O)CSc1nc2ccccc2n1CC(=O)N1CCOCC1 (configuration not stated)	MrgX1 antagonist -4.6 | MrgX1 ant reconf inactive | HEK293 Ca flux inactive | HEK293 Ca counter inactive | HEK293 Ca cntr2 inactive
CCOC(=O)c1c(-c2ccc(C)cc2)csc1NC1=NS(=O)(=O)c2ccccc21	MrgX1 antagonist -6.8 | MrgX1 ant reconf inactive | HEK293 Ca flux inactive | HEK293 Ca counter inactive | HEK293 Ca cntr2 inactive
CCOC(=O)CC1C(=O)NCCN1S(=O)(=O)c1ccc(NC(C)=O)cc1 (configuration not stated)	MrgX1 antagonist -6.5 | MrgX1 ant reconf inactive | HEK293 Ca flux inactive | HEK293 Ca counter inactive | HEK293 Ca cntr2 inactive
CN(C)S(=O)(=O)N(CC(=O)Nc1ccc(S(=O)(=O)N2CCCC2)cc1)c1ccccc1	none
Cc1ccccc1C(=O)OC1CCN(C)CC1	none
COc1ccc2nc(C)cc(NCc3ccc(F)cc3)c2c1	MrgX1 antagonist -8.4 | MrgX1 ant reconf inactive | HEK293 Ca flux inactive | HEK293 Ca counter inactive | HEK293 Ca cntr2 inactive
CN=c1nc(-c2ccccc2)n(-c2ccccc2)s1	MrgX1 antagonist -4.9 (no result: RGS4 block, RGS4 act) | MrgX1 ant reconf inactive | HEK293 Ca flux inactive | HEK293 Ca counter inactive | HEK293 Ca cntr2 inactive
CC(C)NC(=O)CN(C(=O)CCC(=O)Nc1nccs1)c1ccc2c(c1)OCO2	none
CN(Cc1ccc(F)cc1)C(=O)C(Cc1ccccc1)NC(=O)c1ccccc1 (configuration not stated)	none
Cc1ccc(S(=O)(=O)NCC(c2ccco2)N2CCc3ccccc32)cc1 (configuration not stated)	MrgX1 antagonist -5.6 | MrgX1 ant reconf inactive | HEK293 Ca flux inactive | HEK293 Ca counter inactive | HEK293 Ca cntr2 inactive
Cc1ccc(N2C(=O)C(O)(C(F)(F)F)C3=C2CC(C)(C)CC3=O)cc1C (configuration not stated)	none
CC1Cc2ccccc2N1C(=O)CSc1nnc(Cn2nnc3ccccc32)n1C (configuration not stated)	MrgX1 antagonist -6.9 | MrgX1 ant reconf inactive | HEK293 Ca flux inactive | HEK293 Ca counter inactive | HEK293 Ca cntr2 inactive
O=C(Cn1cc([N+](=O)[O-])cn1)Nc1ccn(Cc2c(F)c(F)c(F)c(F)c2F)n1	none
Cn1nccc1C(=O)N1CCc2c([nH]c3ccccc23)C1c1ccc(F)cc1 (configuration not stated)	MrgX1 antagonist -7.3 | MrgX1 ant reconf inactive | HEK293 Ca flux inactive | HEK293 Ca counter inactive | HEK293 Ca cntr2 inactive
COc1ccc(CCNC(=O)c2ccc(OC)c(OC)c2)cc1OC	MrgX1 antagonist -6.8 | MrgX1 ant reconf inactive | HEK293 Ca flux inactive | HEK293 Ca counter inactive | HEK293 Ca cntr2 inactive
N#CCOC(=O)C1CCN(S(=O)(=O)c2ccc3c(c2)OCCO3)CC1	none
O=C(CSc1nnc(-c2ccccc2Cl)o1)N1CCCCC1	MrgX1 antagonist -4.9 | MrgX1 ant reconf inactive | HEK293 Ca flux inactive | HEK293 Ca counter inactive | HEK293 Ca cntr2 inactive
CCOc1cc(/C=C2\N=C(SCC)SC2=O)cc([N+](=O)[O-])c1OC(C)=O	none
CCc1ccc(N(CC(=O)NC(C)C)C(=O)CCC(=O)Nc2nccs2)cc1	none
O=C1CCCN1CCC12CC3CC(CC(C3)C1)C2	MrgX1 antagonist -4.66 | MrgX1 ant reconf inactive | HEK293 Ca flux inactive | HEK293 Ca counter inactive | HEK293 Ca cntr2 inactive
O=c1[nH]cnc(O)c1C(c1cccc([N+](=O)[O-])c1)c1c(O)nc[nH]c1=O	none
Cc1c(Cc2ccccc2)sc(/N=C/c2ccc3ccccc3c2)c1C(N)=O	none (no result: RGS4 block, RGS4 act)
Cc1ccnc(Nc2nc(-c3ccc(Cl)cc3)cs2)c1	none
N=C1S/C(=C\c2ccc(-c3ccccc3C(=O)O)o2)C(=O)N1c1ccc2c(c1)OCO2	none (no result: MrgX1 allo act, MrgX1 agonist, MrgX1 antagonist)
C/C(=N\NC(=O)c1c[nH]c2ccccc12)c1ccccn1	none
Cc1ccc(S(=O)(=O)N2CCC(C(=O)N3CCC(C(=O)NCc4cccnc4)CC3)CC2)cc1	MrgX1 antagonist -6.6 | MrgX1 ant reconf 85% | HEK293 Ca flux inactive | HEK293 Ca counter inactive | HEK293 Ca cntr2 inactive
O=C(CCC1CCCN(C(=O)CCC(F)(F)F)C1)NCc1ccc(F)c(F)c1 (configuration not stated)	MrgX1 antagonist -4.8 | MrgX1 ant reconf inactive | HEK293 Ca flux inactive | HEK293 Ca counter inactive | HEK293 Ca cntr2 inactive
CC(C)CO/C(=N/S(=O)(=O)c1ccccc1)c1ccccc1	none
S=C(Nc1ccccc1)Nc1ccc(Br)cc1	MrgX1 antagonist -7.34 | MrgX1 ant reconf 68.8% | HEK293 Ca flux inactive | HEK293 Ca counter inactive | HEK293 Ca cntr2 inactive
CC1CN(C(=O)c2ccc(OC3CCN(Cc4ccccn4)CC3)cc2)CCN1C (configuration not stated)	none
COc1cc(CCC(=O)Nc2ccc(S(=O)(=O)NC3=NCCCCC3)cc2)cc(OC)c1OC	none
COCCNC(=O)/C(C#N)=C/c1ccc(OCC(=O)NC2CCCCC2)cc1	none
Oc1ccc(/C=N/Nc2nc(-c3cccnc3)nc3ccccc23)c(O)c1	none
COc1ccc(C(=O)N2CCOC2CNC(=O)C(=O)NCc2ccc(F)cc2)cc1 (configuration not stated)	MrgX1 antagonist -5.1 | MrgX1 ant reconf inactive | HEK293 Ca flux inactive | HEK293 Ca counter inactive | HEK293 Ca cntr2 inactive
O=c1ccc2c(o1)/C(=C/C=C(Cl)Cl)CCC2	none
O=C(NC1CCCCCC1)C(=S)NCc1ccccc1	none
N#C/C(=C/c1ccccc1)C(=O)NCc1ccccc1	none
O=C(NCC(c1ccco1)N1CCc2ccccc2C1)C(=O)Nc1ccc(F)cc1F (configuration not stated)	MrgX1 antagonist -5.8 | MrgX1 ant reconf inactive | HEK293 Ca flux inactive | HEK293 Ca counter inactive | HEK293 Ca cntr2 inactive
c1ccc(-c2csc3ncnc(NCc4ccccn4)c23)cc1	MrgX1 antagonist -5.6 | MrgX1 ant reconf inactive | HEK293 Ca flux inactive | HEK293 Ca counter inactive | HEK293 Ca cntr2 inactive
CC1=C(C(=O)Nc2ccc(Br)cc2)C(c2ccco2)NC(=O)N1 (configuration not stated)	none
O=C(CNc1cccc(S(=O)(=O)N2CCOCC2)c1)Nc1ccccc1F	MrgX1 antagonist -5.1 | MrgX1 ant reconf inactive | HEK293 Ca flux inactive | HEK293 Ca counter inactive | HEK293 Ca cntr2 inactive
COc1cc(NS(=O)(=O)c2ccc(NC(C)=O)cc2)nc(OC)n1	none
